“And” between values parts separate entries of the source, which are not always exact repeats. Identical values can stand only once. “Also recorded” adds a separate entry of the source.
Assays:
[1] = target: T1, E. coli agmatinase (EcAGM) (Escherichia coli, UniProt P60651); assay: E. coli agmatinase; format: biochemical; conditions: for Ki: EcAGM, competitive inhibition, pH 7.5, 100 mM HEPES, 2 mM MnCl2, substrate agmatine
T1 sequence (P60651 1-306): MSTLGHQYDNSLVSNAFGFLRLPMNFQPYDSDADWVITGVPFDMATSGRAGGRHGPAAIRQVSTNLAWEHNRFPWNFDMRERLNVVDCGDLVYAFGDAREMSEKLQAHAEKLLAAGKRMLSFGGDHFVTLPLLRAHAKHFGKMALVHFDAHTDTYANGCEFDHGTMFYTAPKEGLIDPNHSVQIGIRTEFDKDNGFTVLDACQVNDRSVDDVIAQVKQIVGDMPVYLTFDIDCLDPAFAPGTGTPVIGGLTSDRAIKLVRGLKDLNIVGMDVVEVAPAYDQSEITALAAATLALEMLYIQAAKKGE

[2] = system: E. faecalis agmatine deiminase (AgDI); assay: Agmatine deiminase activity, GDH coupled enzyme assay; format: biochemical, Enterococcus faecalis; conditions: pH 7.5
Summary of the method: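 His-tagged, codon-optimized E. faecalis AgDI was expressed in E. coli (LB without added metal, 1 mM IPTG, 16°C, 20 h) and purified by Ni-affinity chromatography. Agmatine-initiated ammonia release was coupled to GDH (2.5 U/mL) with 5 mM 2-oxoglutarate, 0.3 mM NADH and 0.8 mM ADP in HEPES-NaOH pH 7.5. Initial rates came from continuous A340 (ε 6220 M⁻¹cm⁻¹, 0.56 cm path).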

complex IV = conditions: cited from earlier work
[3] = target: C. butyricum agmatinase (CbAGM) (Clostridium butyricum, UniProt C4IHF6); format: biochemical; conditions: 5000 µM
Chain of C. butyricum agmatinase (CbAGM) (C4IHF6 1-283): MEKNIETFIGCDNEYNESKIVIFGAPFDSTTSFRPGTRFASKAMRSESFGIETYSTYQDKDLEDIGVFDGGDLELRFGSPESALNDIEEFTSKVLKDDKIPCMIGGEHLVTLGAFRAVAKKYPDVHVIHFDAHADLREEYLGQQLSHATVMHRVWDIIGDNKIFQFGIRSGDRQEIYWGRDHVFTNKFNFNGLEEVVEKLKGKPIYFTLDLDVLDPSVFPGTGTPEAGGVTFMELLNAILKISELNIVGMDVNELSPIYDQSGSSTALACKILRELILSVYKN

[4] = target: serine hydroxymethyltransferase 2; conditions: read-out: Ki, serine hydroxymethyltransferase 2; mixed inhibition; cited from earlier work
type 2 diabetes patients = conditions: cited from earlier work
human PEN2 protein = conditions: cited from earlier work
[5] = system: EcAGM, CbAGM, GpuA, AGMAT, ARG1 and ARG2; assay: HPLC analysis for metformin transformation by purified enzymes; format: in vitro ADME; conditions: 1 mM metformin, 10 μg purified enzyme, 20 mM CHES pH 9, overnight
Summary of the method: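 His-tagged enzymes were expressed in E. coli BL21(DE3) and purified by Ni-affinity IMAC. ARG2 and AGMAT were mitochondrial-signal truncations (ARG2 Δ1-24/Δ331-354, AGMAT Δ1-35). Metformin was incubated with each enzyme, then analysed by reversed-phase C18 HPLC with an isocratic mobile phase of 75:25 (v/v) acetonitrile:10 mM potassium phosphate pH 6.6, which separates guanylurea from metformin.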

[6] = 1000–2000 mg daily; cited from earlier work
[7] = cited from earlier work
[8] = system: human imidazoline receptors (I1, I2); conditions: cited from earlier work
AgDI from E. faecalis = conditions: substrate, cited from earlier work

[H]/N=C(/N)N/C(=N/[H])NCCc1ccccc1 [phenformin]
Ki [1]: 600 µM

CC(C)=CCN=C(N)N [galegine]
Ki [1]: 7 µM
inhibition of agmatine deiminase (AgDI) ([2]; 5 mM galegine): not inhibited

CCCCNC(=N)NC(=N)N [buformin]
Ki [1]: 100 µM

CN(C)C(=N)N=C(N)N [metformin]
inhibitory concentration, mitochondrial respiration proteins like complex IV (complex IV): hundreds of micromolar
predicted reduction in the maximum velocity of EcAGM-like enzymes ([1]; 5 mM metformin, 20 μM agmatine, steady state Michaelis-Menten model): 83%
Ki [1]: 1100 µM and 1000 µM and ~1000 µM
predicted reduction in the maximum velocity of CbAGM-like enzymes [3]: 27%
Ki [4]: 13000 µM
effectiveness of intravenous administration in type 2 diabetes patients (type 2 diabetes patients): little or no effectiveness
binding constant, human PEN2 protein (human PEN2 protein): micromolar range
transformation of metformin by ureohydrolase homologs [5]: No metabolism; also recorded: No transformation
fraction excreted into wastewater [6]: > 80%
concentration of metformin in the human gut [7]: 1000 to 10000 µM
inhibition of agmatine deiminase (AgDI) ([2]; 50 mM metformin): not inhibited
inhibition of agmatine deiminase (AgDI) ([2]; 50 mM metformin, listed as Metformin): does not inhibit

NCCCCN=C(N)N [agmatine]
binding and agonism at human imidazoline receptors (I1, I2) [8]: micromolar range
Km (AgDI from E. faecalis; read-out: KM, AgDI from E. faecalis): 35 µM
kcat, AgDI from E. faecalis (AgDI from E. faecalis): 840 s⁻¹

Source: paper PMC10839685 (iScience, 2024)
